Measurements published in publication PMC5204206 (ACS Omega, 2016).
Like-named read-outs stand apart in the source and are kept apart here.

Tests used:
[1] = target: T1, streptavidin (SA) (Streptomyces avidinii, UniProt P22629); assay: Binding to SA by quenching or enhancement of PB fluorescence
Summary of the method: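 Streptavidin at varied concentrations (spanning at least 20–80% complexation) incubated 1 h at room temperature with shaking in PBS pH 7.4 with fixed PB-linked probe (5 or 25 nM). Ex 400 nm, em 460 nm. SA-alone background subtracted. Change in fluorescence normalized and plotted against SA monomer concentration; one-site specific binding fit, triplicate. For one probe, the three highest SA concentrations (64–256 nM) were excluded.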

[2] = target: T1, streptavidin (SA); assay: Direct binding to SA quantified by Trp-FRET
Summary of the method: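 Tryptophan excited at 295 nm, emission read at 460 nm, averaged over three readings. SA-alone and free-probe signals subtracted, then corrected by quenching ratio (Iad = IFRET/Qr). Plotted against SA monomer concentration; one-site specific binding fit, triplicate.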

[3] = target: T1, streptavidin (SA); assay: Isothermal titration calorimetry; type: binding
[4] = target: T1, streptavidin (SA); assay: Comparison of Trp-FRET acceptors; settings: for FF (FRET fold effect): FF = Iad/Ia; for Iad (intensity of FRET acceptor, sensitivity): acceptor 100 nM bound to SA 400 nM, Ex. 295 nm, at Em. λmax, normalized to Id; for Fold less sensitive than PB (12) as Trp-FRET acceptor / E (efficiency of FRET with tryptophan): bound to SA; for E (efficiency of FRET with tryptophan): E = 1 – Ida/Id
Summary of the method: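 Biotin-linked fluorophore acceptors (100 nM) bound to streptavidin (400 nM, as monomer) in PBS pH 7.4. Tryptophan excited at 295 nm; acceptor intensity (Iad) read at its emission λmax and normalized to donor intensity (Id). FRET efficiency E = 1 − Ida/Id; fold effect FF = Iad/Ia.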

[5] = cited from earlier work
[6] = Photophysical properties of probes in PBS; type: physicochemical; settings: for ε (molar extinction coefficient): PBS (0.5% DMSO), at absorbance λmax; for Fold by which PB-derived probe 12 is brighter than this probe: aqueous PBS (pH 7.4)
Summary of the method: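 ε: Beer's-law plots of absorbance at λmax vs concentration in PBS (0.5% DMSO), 1 cm path; least-squares fit through zero. Spectra: 32 µM for absorbance, 50 nM for emission, excited at λmax. Φ by Williams' method: excitation 396 nm, integrated emission 415–700 nm at 5–160 nM, plotted against absorbance extrapolated from higher concentrations; coumarin 102 standard (Φ = 0.66 in water).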

[7] = target: T1, streptavidin (SA); assay: Competition binding

T1 sequence (P22629 25-183): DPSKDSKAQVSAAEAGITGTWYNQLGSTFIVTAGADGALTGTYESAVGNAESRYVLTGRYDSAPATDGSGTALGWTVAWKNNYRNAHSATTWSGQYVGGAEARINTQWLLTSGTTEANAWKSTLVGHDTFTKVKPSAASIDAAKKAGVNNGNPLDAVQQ

Row | Compound | Kd [3] | FF (FRET fold effect) [4] | Iad (intensity of FRET acceptor, sensitivity) [4] | E (efficiency of FRET with tryptophan) [4] | ε (molar extinction coefficient) [6] | Ki [7] | further results
1 | C[C@@H]1NC(=S)N[C@@H]1CCCCCC(=O)NCCNC(=O)c1cc2cc(F)c(O)c(F)c2oc1=O [compound 18, 6,8-Difluoro-7-hydroxy-N-(2-(6-((4R,5S)-5-methyl-2-thioxoimidazolidin-4-yl)hexanamido)ethyl)-2-oxo-2H-chromene-3-carboxamide] | 125 ± 45 nM |  |  |  |  |  | Change of fluorescence of PB-linked ligand on binding to SA [1]: enhanced; Kd [2]: 145 ± 19 nM
2 | O=C(O)CCCC[C@@H]1SC[C@@H]2NC(=O)N[C@@H]21 [biotin, reference compound] |  |  |  |  |  |  | Effect of competitor on FRET from 12 bound to SA ([4]; biotin 10 μM, 12 100 nM, SA monomer 400 nM): blocked FRET
3 | O=C(CCCC[C@@H]1SC[C@@H]2NC(=O)N[C@@H]21)NCCNC(=O)Cc1cc(=O)oc2cc(O)ccc12 [compound 14, N-(2-(2-(7-Hydroxy-2-oxo-2H-chromen-4-yl)acetamido)ethyl)-5-((3aS,4S,6aR)-2-oxohexahydro-1H-thieno[3,4-d]imidazol-4-yl)pentanamide] |  | 4.8 | 2.2 | 0.21 | 7800 M^–^1cm^–^1 |  | Φf (quantum yield) [5]: 0.47[6]; Fold less sensitive than PB (12) as Trp-FRET acceptor ([4]; compared with 12): 1.5 fold; Reduction of FRET fold effect (FF), factor ([4]; compared with 12, due to increased excitation at 295 nm): 4; Fold by which PB-derived probe 12 is brighter than this probe [6]: ~3 fold
4 | O=C(CCCC[C@@H]1SC[C@@H]2NC(=S)N[C@@H]21)NCCNC(=O)c1cc2cc(F)c(O)c(F)c2oc1=O [compound 17, 6,8-Difluoro-7-hydroxy-2-oxo-N-(2-(5-((3aS,4S,6aR)-2-thioxohexahydro-1H-thieno[3,4-d]imidazol-4-yl)pentanamido)ethyl)-2H-chromene-3-carboxamide] | 12 ± 4 nM |  |  |  |  |  | Change of fluorescence of PB-linked ligand on binding to SA [1]: partially quenched; Kd [2]: 11 ± 2 nM
5 | O=C(O)c1cc2cc(F)c(O)c(F)c2oc1=O [PB, 6,8-Difluoro-7-hydroxy-2-oxo-2H-chromene-3-carboxylic Acid, reference compound] |  |  |  |  |  |  | ε (molar extinction coefficient) [5]: 29 500 M^–1 cm^–1
6 | COC(=O)CCCCC[C@H]1NC(=S)N[C@H]1C [compound 21, Methyl 6-((4R,5S)-5-methyl-2-thioxoimidazolidin-4-yl)hexanoate] |  |  |  |  |  | 693 ± 91 nM | 
7 | C[C@@H]1NC(=S)N[C@@H]1CCCCCC(=O)O [compound 20, 6-((4R,5S)-5-Methyl-2-thioxoimidazolidin-4-yl)hexanoic Acid] | 1550 ± 270 nM |  |  |  |  | 1350 ± 180 nM | 
8 | CN(C)c1ccc2c(CC(=O)NCCNC(=O)CCCC[C@@H]3SC[C@@H]4NC(=O)N[C@@H]43)cc(=O)oc2c1 [compound 15, N-(2-(2-(7-(Dimethylamino)-2-oxo-2H-chromen-4-yl)acetamido)ethyl)-5-((3aS,4S,6aR)-2-oxohexahydro-1H-thieno[3,4-d]imidazol-4-yl)pentanamide] |  | 8.0 | 0.6 | 0.35 | 11 600 M^–^1cm^–^1 |  | Φf (quantum yield) [5]: 0.06[6]; Fold less sensitive than PB (12) as Trp-FRET acceptor ([4]; compared with 12): 6 fold; Fold by which PB-derived probe 12 is brighter than this probe [6]: ~17 fold
9 | O=C(CCCC[C@@H]1SC[C@@H]2NC(=O)N[C@@H]21)NCCNC(=O)c1cc2cc(F)c(O)c(F)c2oc1=O [compound 12, 6,8-Difluoro-7-hydroxy-2-oxo-N-(2-(5-((3aS,4S,6aR)-2-oxohexahydro-1H-thieno[3,4-d]imidazol-4-yl)pentanamido)ethyl)-2H-chromene-3-carboxamide] |  | 19.2 | 3.3 | 0.40 | 24 200 M^–^1cm^–^1 |  | Φf (quantum yield) ([6]; PBS, relative to coumarin 102): 0.74
10 | C[C@@H]1NC(=S)NC1CCCCCC(=O)OCc1ccccc1 (stereo partly drawn) [compound 22, Benzyl 6-((5S)-5-methyl-2-thioxoimidazolidin-4-yl)hexanoate] |  |  |  |  |  | 188 ± 25 nM | 
